# Test results taken from ChEMBL document CHEMBL1124366, “Synthesis and biological properties of N63-carboxamides of teicoplanin antibiotics. Structure-activity relationships” (J Med Chem, 1989).
# Assays:
# Format in all cases: functional
# Streptococcus pyogenes [1] = assay: In vivo effective dose given perorally to mice infected with Streptococcus pyogenes C 203; details: po
# Method in brief: (§1)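 Mice (five per treatment group, five groups) infected intraperitoneally with about 10⁵ cells of Strep. pyogenes C 203, about 100× the LD50. ED50 (mg/kg) was calculated from the percentage of mice surviving at each dose on day 7.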
# Streptococcus pyogenes [2] = assay: Subcutaneously administration into mice infected with Streptococcus pyogenes C 203; details: sc; method in brief: as §1
# [3] = system: Staphylococcus epidermidis; assay: In vitro minimum inhibitory concentration against Staphylococcus epidermis ATCC 12228
# Staphylococcus aureus = assay: In vitro minimum inhibitory concentration against Staphylococcus aureus Tour
# Streptococcus pneumoniae = assay: In vitro minimum inhibitory concentration against Streptococcus pneumoniae UC41
# Streptococcus pyogenes [4] = assay: In vitro minimum inhibitory concentration against Streptococcus pyogenes C 203
# Enterococcus faecalis = assay: In vitro minimum inhibitory concentration against Streptococcus faecalis ATCC 7080
# Escherichia coli = assay: In vitro minimum inhibitory concentration against Escherichia coli SKF 12140
# Proteus vulgaris = assay: In vitro minimum inhibitory concentration against Proteus vulgaris X 19 ATCC 881
# [5] = system: Staphylococcus haemolyticus; assay: In vitro minimum inhibitory concentration against Staphylococcus hemolyticus 602 cell line; details: strain 602
MIC [3],MIC (Staphylococcus aureus),MIC (Streptococcus pneumoniae),MIC (Streptococcus pyogenes [4]),MIC (Enterococcus faecalis),MIC (Escherichia coli),MIC (Proteus vulgaris),SMILES,ED50 (Streptococcus pyogenes [1]),ED50 (Streptococcus pyogenes [2]),MIC [5]
0.12 µg/mL,0.5 µg/mL,1 µg/mL,0.25 µg/mL,1 µg/mL,128 µg/mL,> 128 µg/mL,CCOC(=O)CNC(=O)[C@H]1NC(=O)[C@H]2NC(=O)[C@H](NC(=O)[C@@H]3NC(=O)[C@H]4NC(=O)[C@@H](Cc5ccc(c(Cl)c5)Oc5cc3cc(c5O)Oc3ccc(cc3Cl)[C@H]2O[C@@H]2O[C@@H](CO)[C@@H](O)[C@H](O)[C@@H]2NC(C)=O)NC(=O)[C@H](N)c2ccc(O)c(c2)Oc2cc(O)cc4c2)c2ccc(O)c(c2)-c2c(O)cc(O)cc21,,5 mg/kg,
0.06 µg/mL,0.25 µg/mL,2 µg/mL,0.25 µg/mL,0.5 µg/mL,> 128 µg/mL,> 128 µg/mL,COC(=O)CNC(=O)[C@H]1NC(=O)[C@H]2NC(=O)[C@H](NC(=O)[C@@H]3NC(=O)[C@H]4NC(=O)[C@@H](Cc5ccc(c(Cl)c5)Oc5cc3cc(c5O)Oc3ccc(cc3Cl)[C@H]2O[C@@H]2O[C@@H](CO)[C@@H](O)[C@H](O)[C@@H]2NC(C)=O)NC(=O)[C@H](N)c2ccc(O)c(c2)Oc2cc(O)cc4c2)c2ccc(O)c(c2)-c2c(O)cc(O)cc21,,7 mg/kg,
0.06 µg/mL,0.12 µg/mL,0.5 µg/mL,0.12 µg/mL,0.25 µg/mL,64 µg/mL,128 µg/mL,CCN(CC)CCCNC(=O)[C@H]1NC(=O)[C@H]2NC(=O)[C@H](NC(=O)[C@@H]3NC(=O)[C@H]4NC(=O)[C@@H](Cc5ccc(c(Cl)c5)Oc5cc3cc(c5O)Oc3ccc(cc3Cl)[C@H]2O[C@@H]2O[C@@H](CO)[C@@H](O)[C@H](O)[C@@H]2NC(C)=O)NC(=O)[C@H](N)c2ccc(O)c(c2)Oc2cc(O)cc4c2)c2ccc(O)c(c2)-c2c(O)cc(O)cc21,,0.95 mg/kg,

# The remaining lines, values behind:
SMILES,MIC [3],MIC (Staphylococcus aureus),MIC (Streptococcus pneumoniae),MIC (Streptococcus pyogenes [4]),MIC (Enterococcus faecalis),MIC (Escherichia coli),MIC (Proteus vulgaris),ED50 (Streptococcus pyogenes [1]),ED50 (Streptococcus pyogenes [2]),MIC [5]
CC(=O)N[C@@H]1[C@H](O[C@@H]2c3ccc(c(Cl)c3)Oc3cc4cc(c3O[C@@H]3O[C@@H](CO)[C@@H](O)[C@H](O)[C@@H]3NC(=O)CCCCCCC(C)C)Oc3ccc(cc3Cl)C[C@H]3NC(=O)[C@H](N)c5ccc(O)c(c5)Oc5cc(O)cc(c5)[C@H](NC3=O)C(=O)N[C@H]4C(=O)N[C@H]3C(=O)N[C@@H]2C(=O)N[C@H](C(=O)NC2CN4CCC2CC4)c2cc(O)cc(O[C@H]4O[C@H](CO)[C@@H](O)[C@@H](O)[C@@H]4O)c2-c2cc3ccc2O)O[C@@H](CO)[C@@H](O)[C@@H]1O (stereo not given in full),0.12 µg/mL,0.12 µg/mL,0.06 µg/mL,0.06 µg/mL,0.12 µg/mL,,,173 mg/kg,0.07 mg/kg,
CCCCC/C=C/CCC(=O)N[C@@H]1[C@H](Oc2c3cc4cc2Oc2ccc(cc2Cl)[C@@H](O[C@@H]2O[C@@H](CO)[C@@H](O)[C@H](O)[C@@H]2NC(C)=O)[C@@H]2NC(=O)[C@H](NC(=O)[C@@H]4NC(=O)[C@H]4NC(=O)[C@@H](Cc5ccc(c(Cl)c5)O3)NC(=O)[C@H](N)c3ccc(O)c(c3)Oc3cc(O)cc4c3)c3ccc(O)c(c3)-c3c(O[C@H]4O[C@H](CO)[C@@H](O)[C@@H](O)[C@@H]4O)cc(O)cc3[C@@H](C(=O)NC(CCC(=O)O)C(=O)O)NC2=O)O[C@@H](CO)[C@@H](O)[C@@H]1O (stereo not given in full),0.12 µg/mL,0.5 µg/mL,0.12 µg/mL,0.06 µg/mL,0.25 µg/mL,,,,,4 µg/mL
CC(=O)NC1C(O[C@@H]2c3ccc(c(Cl)c3)Oc3cc4cc(c3O)Oc3ccc(cc3Cl)C[C@H]3NC(=O)[C@H](N)c5ccc(O)c(c5)Oc5cc(O)cc(c5)[C@H](NC3=O)C(=O)N[C@H]4C(=O)N[C@H]3C(=O)N[C@@H]2C(=O)N[C@H](C(=O)NCCN2CCCC2)c2cc(O)cc(O)c2-c2cc3ccc2O)OC(CO)C(O)C1O (stereo not given in full),0.06 µg/mL,0.12 µg/mL,0.25 µg/mL,0.25 µg/mL,0.5 µg/mL,128 µg/mL,> 128 µg/mL,,2.2 mg/kg,
